Reference: ChEMBL document CHEMBL4190344, “Synthesis of substituted phenanthrene-9-benzimidazole conjugates: Cytotoxicity evaluation and apoptosis inducing studies” (Eur J Med Chem, 2017)
Activity calls are given as the source filed them. No cut-off for these calls is given here.

How the values were obtained:
BT-549 = assay: Cytotoxicity in human BT549 cells incubated for 48 hrs by MTT assay; format: functional, cell-based; conditions: BT-549, 48 h
Outline: (§1)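 Cells (1 × 10^4/well) were seeded in medium with 10% FBS and left 24 h at 37 °C. Compound diluted in medium was then added, alongside a vehicle control, for 48 h. MTT (5 mg/mL stock) was added for 4 h, formazan dissolved in DMSO and absorbance read at 570 nm. IC50 taken as the concentration giving 50% inhibition.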

MDA-MB-453 = assay: Cytotoxicity in human MDA-MB-453 cells incubated for 48 hrs by MTT assay; format: functional, cell-based; conditions: MDA-MB-453, 48 h; outline: as §1
HCT-116 = assay: Cytotoxicity in human HCT116 cells incubated for 48 hrs by MTT assay; format: functional, cell-based; conditions: HCT-116, 48 h
Outline: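 Cells (1 × 10^4/well) were seeded in medium with 10% FBS and left 24 h at 37 °C. Compound diluted in medium was then added, alongside a vehicle control, for 48 h. MTT (5 mg/mL stock) was added for 4 h, formazan dissolved in DMSO and absorbance read at 570 nm.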

PC-3 = assay: Cytotoxicity in human PC3 cells incubated for 48 hrs by MTT assay; format: functional, cell-based; conditions: PC-3, 48 h; outline: as §1
DU-145 = assay: Cytotoxicity in human DU145 cells incubated for 48 hrs by MTT assay; format: functional, cell-based; conditions: DU-145, 48 h; outline: as §1
HCT-15 = assay: Cytotoxicity in human HCT15 cells incubated for 48 hrs by MTT assay; format: functional, cell-based; conditions: HCT-15, 48 h; outline: as §1
Calf thymus DNA = assay: Binding affinity to calf thymus DNA assessed as increase in relative viscosity of DNA-compound complex at 5 uM by viscometry; format: nucleic-acid assay; conditions: Bos taurus
Outline: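 Viscosity titration of test compound (5 µM) into CT-DNA (50 µM) in 100 mM Tris-HCl pH 7.0. Rolling-ball viscometer, ball fall time read at angles of 20° to 70°, Peltier-held temperature, viscosity calculated at 25 °C.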

Structure (SMILES)	IC50 (BT-549) [µM]	IC50 (MDA-MB-453) [µM]	IC50 (HCT-116) [µM]	IC50 (PC-3) [µM]	IC50 (DU-145) [µM]	IC50 (HCT-15) [µM]	Activity (Calf thymus DNA)
COc1ccc2cc(-c3nc4ccc(Cl)cc4[nH]3)c3cc(OC)c(OC)cc3c2c1	14.2	> 20	11.3	7.24	> 20	> 20	Active
CN1CCN(c2ccc3[nH]c(-c4ccc5[nH]c(-c6ccc(O)cc6)nc5c4)nc3c2)CC1							inactive
COc1cc2cc(-c3nc4cc(Cl)ccc4n3Cc3cc(C)cc(C)c3)c3cc(OC)c(OC)cc3c2cc1OC	> 20	16.5	> 20	12.8	> 20	15.6	
COc1cccc2c1C(=O)c1c(O)c3c(c(O)c1C2=O)C[C@@](O)(C(=O)CO)C[C@@H]3O[C@H]1C[C@H](N)[C@H](O)[C@H](C)O1 [DOXORUBICIN]					1.91		Active
COc1cc2cc(-c3nc4ccc(C(=O)O)cc4[nH]3)c3cc(OC)c(OC)cc3c2cc1OC	> 20	10.6	9.92	10.2	12.7	8.34	
COc1cc2cc(-c3nc4ccccc4[nH]3)c3cc(OC)c(OC)cc3c2cc1OC	> 20	> 20	> 20	12.8	18.9	> 20	
COc1cc2cc(-c3nc4ccc(Cl)cc4[nH]3)c3cc(OC)c(OC)cc3c2cc1OC	> 20	9.42	> 20	18.9	> 20	> 20	
COC(=O)c1ccc2nc(-c3cc4cc(OC)c(OC)cc4c4cc(OC)c(OC)cc34)[nH]c2c1	> 20	> 20	> 20	16.7	17.2	> 20	
COc1cc2cc(-c3nc4cc(C)cc(C)c4[nH]3)c3cc(OC)c(OC)cc3c2cc1OC	7.15	> 20	> 20	18.3	> 20	> 20	
COc1cc2cc(-c3nc4ccc(Br)cc4[nH]3)c3cc(OC)c(OC)cc3c2cc1OC	> 20	15.1	> 20	15.7	> 20	> 20	
COc1ccc2nc(-c3cc4cc(OC)c(OC)cc4c4cc(OC)c(OC)cc34)[nH]c2c1	11.5	9.98	8.91	13.1	> 20	10.2	
COc1cc2cc(-c3nc4ccc(C)cc4[nH]3)c3cc(OC)c(OC)cc3c2cc1OC	> 20	> 20	> 20	> 20	8.21	> 20	
COc1ccc2cc(-c3nc4ccccc4[nH]3)c3cc(OC)c(OC)cc3c2c1	11.4	> 20	> 20	> 20	17.2	> 20	
COc1ccc2cc(-c3nc4ncc(Br)cc4[nH]3)c3cc(OC)c(OC)cc3c2c1	7.91	> 20	> 20	11.3	> 20	> 20	
CC[n+]1c(-c2ccccc2)c2cc(N)ccc2c2ccc(N)cc21							Active
COc1cc2cc(-c3nc4ccc(F)cc4[nH]3)c3cc(OC)c(OC)cc3c2cc1OC	10.8	> 20	> 20	14.6	> 20	9.42	
COc1cc2cc(-c3nc4ncc(Br)cc4[nH]3)c3cc(OC)c(OC)cc3c2cc1OC	> 20	> 20	> 20	> 20	10	> 20	
COC(=O)Nc1nc2cc(C(=O)c3cccs3)ccc2[nH]1 [NOCODAZOLE]		0.91	1.06	1.84	1.14		
O=c1[nH]cc(F)c(=O)[nH]1 [FLUOROURACIL]			8.62		2.18		
COc1ccc2cc(-c3nc4cc(Cl)ccc4n3Cc3ccccc3)c3cc(OC)c(OC)cc3c2c1	> 20	7.2	> 20	> 20	> 20	14.1	
COc1cc2cc(-c3nc4cc(Cl)ccc4n3Cc3ccccc3)c3cc(OC)c(OC)cc3c2cc1OC	> 20	17.3	> 20	11.5	> 20	10.3	
